CAL PDZ FP-1: blocks peptide binding to the human CAL PDZ domain; Q9HD26; purified CAL PDZ, TMR-peptide fluorescence polarization, 1 h; inhibition, % at 24.9 µM; actives 0.92% (n = 300,000);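 active = mean inhibition of at least 30% with at least half of replicates also reaching 30%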;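 note: 0% = DMSO neutral control and 100% = excess unlabeled competitor peptide PRC23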
CAL PDZ FP-2: inhibitors of human CAL PDZ peptide binding; actives 0.02% (n = 330,000); Q9HD26; inhibition, % at 20 µM; purified CAL PDZ, TMR-peptide fluorescence polarization, 1 h;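 active = highest replicate inhibition of at least 40%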;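 note: plate controls were DMSO neutral control wells for no effect and unlabeled competitor peptide control wells for full effect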
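Material: tagged CAL PDZ protein CerCALP, purified; buffer or medium: sodium phosphate/NaCl buffer pH 7.4 with TCEP, IgG, Thesit; also added: fluorescent TMR peptide probe; schedule: 1 h incubation at room temperature before polarization reading; technique: fluorescence polarization from S- and P-plane intensities, G-factor corrected; control set: unlabelled peptide and DMSO controls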
PvdQ acylase: blocks Pseudomonas aeruginosa PvdQ acylase activity; purified PvdQ acylase, fluorescence plate reader; inhibition, % at 10 µM; actives 0.063% (n = 340,000); in the data active = inhibition above about 30%, passing the limit was not always enough;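 note: 0% = vehicle neutral wells and 100% = reference inhibitor wells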
miR122 inh: inhibitors of miR-122 in Huh7 cells. Huh7 miR-122 Renilla luciferase sensor, 48 h; neutral wells = 0, positive control = 100. activation (reporter increase), % at 12.5 µM. AID 602342. actives 0.3% (n = 340,000);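 active = mean replicate activation score at least 90 and every replicate individually at or above 90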;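 note: higher luciferase means less miR-122 activity so hits act as miR-122 inhibitors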
miR-27b select: selectivity of miR-122 inhibitors: effect on miR-27b in Huh7 | shares compounds with miR122 inh | Huh7 miR-27b levels, qRT-PCR, 48 h | relative miR-27b level (unnormalised ratio), ratio at 35 µM | 35 tested, under 10 active | AID 687039;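 active = compounds lowering miR-27b whose fitted half-maximal dose is at most twice their top tested dose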
* marks the source's active call; other numbers are inactive results; nt = not tested or not shown; [ ] = another dose, or the depositor's remark. Only some compounds are listed: those with a hit (about 0.95% of all), similar ones and a draw of the others.

SMILES	CAL PDZ FP-1	CAL PDZ FP-2	PvdQ acylase	miR122 inh	miR-27b select
CCOc1ccccc1N1CCN(C(=O)c2cccc(-c3ccc(O)cc3)c2)CC1	0	-3	2	156*	0.84
CC(C)OCCCNC(=O)c1c(N)n(/N=C/c2ccccn2)c2nc3ccccc3nc12	-1	-2	-17	-8	nt
Oc1ccc(Cl)cc1/C=C/c1ccc2cccc(O)c2n1	-2	1	-13	140*	nt
CCOC(=O)c1ccc2[nH]c3c(c2c1)CCCC3C(=O)OCC (stereo not given)	-9	0	-3	-4	nt
C[C@H](NC(=O)N1CCn2c1nc1ccccc12)C(=O)N1CCCCC1	42*	0	-8	-7	nt
CCc1nnc(NC(=O)CSc2nc(-c3ccc(OC)cc3)ns2)s1	51*	0	-18	-1	nt
COc1ccc(CCC(=O)OCC(=O)c2ccc[nH]2)cc1OC	-5	-1	-21	nt	nt
CCOc1ccc(C)cc1S(=O)(=O)NC1CCCCC1	-5	-1	-13	283*	0.52
Cc1cc(Cl)c(Cl)cc1S(=O)(=O)NCCCn1ccnc1	7	33	15	132*	0.87
C[C@H]1CN([C@@H](C)CO)C(=O)c2cc(C3=CCCCC3)cnc2O[C@H]1CN(C)Cc1cccnc1	nt	nt	nt	22[16.7 µM]	nt
Cc1nc([N+](=O)[O-])c(Br)n1Cc1ccc(Cl)c(Cl)c1	0	-1	-13	-3	nt
CCN(CC)S(=O)(=O)c1ccc(C(=O)N2CCc3ccccc32)cc1	2	0	-11	-5	nt
Cn1c(Cc2ccccc2)n[nH]c1=S	0	-1	-16	nt	nt
Cc1noc(C)c1NC(=O)N(C)C[C@@H]1Oc2ncc(C#CC3CCCCC3)cc2C(=O)N([C@H](C)CO)C[C@@H]1C	nt	nt	nt	-10[16.7 µM]	nt

Screens from PubChem.
